From ChEMBL document CHEMBL1135463 (J Med Chem, 2002)
In brackets after ≈: the same amount, converted by molar mass. Activity calls are given as the source filed them. No cut-off for these calls is given here.

Columns and labels:
P388 [1] = assay: In vitro inhibition of P388 (murine leukemia) cell proliferation.; assay type: functional; conditions: Mus musculus, read-out: ED50 (the source's name)
[2] = In vitro growth inhibition of NCI-H460 (human non-small cell lung carcinoma) cell line.; assay type: functional
KM-20L2 [3] = assay: In vitro growth inhibition of KM20L2 cell line.; assay type: functional; conditions: Homo sapiens
BXPC-3 [4] = assay: In vitro growth inhibition of BXPC-3 (human pancreatic adenocarcinoma) cell line.; assay type: functional
SF-268 [5] = assay: In vitro growth inhibition of central nervous system SF-268 cell line.; assay type: functional; conditions: Homo sapiens
DU-145 [6] = assay: In vitro growth inhibition of DU-145 (human prostate carcinoma) cell line.; assay type: functional
MCF7 = assay: Cell growth inhibition of breast MCF-7 cells, expressed as 50% reduction in the net protein increase; assay type: functional; conditions: Homo sapiens
KM-20L2 [7] = assay: Cell growth inhibition of colon KM20L2 cells, expressed as 50% reduction in the net protein increase; assay type: functional; conditions: Homo sapiens
Summary of the method: (§1)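 Human tumour lines kept in 5% FBS/RPMI-1640, plated and incubated 24 h before compound dilutions were added. Exposure 48 h, then TCA fixation, washing and sulforhodamine B staining, with optical density read on a plate reader. GI50 is the concentration giving a 50% reduction in net protein increase, calculated from the OD data.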

BXPC-3 [8] = assay: Cell growth inhibition against pancreatic BXPC-3 cells, 50% reduction in the net protein increase; assay type: functional; conditions: Homo sapiens; summary of the method: as §1
DU-145 [9] = assay: Cell growth inhibition of prostate DU-145 cells, expressed as 50% reduction in the net protein increase; assay type: functional; conditions: Homo sapiens; summary of the method: as §1
SF-268 [10] = assay: Cell growth inhibition of central nervous system (CNS) SF-268 cells, expressed as 50% reduction in the net protein increase; assay type: functional; conditions: Homo sapiens; summary of the method: as §1
P388 [11] = assay: Evaluated for cell growth inhibition of the mouse leukemia P388 cells in 10% horse serum/Fisher media; assay type: functional; conditions: read-out: ED50 (the source's name)
Summary of the method: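 Murine P388 leukaemia cells grown in 10% horse serum/Fisher medium, incubated 24 h, then compound dilutions added. After 48 h, cells counted on a Coulter Z1 particle counter and the ED50 for growth inhibition calculated.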

NCI-H460 = assay: Cell growth inhibition of lung-NSC NCI-H460 cells, expressed as 50% reduction in the net protein increase; assay type: functional; conditions: Homo sapiens; summary of the method: as §1
Streptococcus pneumoniae [12] = assay: The minimum inhibitory concentration (MIC) that inhibits all visible growth of the Streptococcus pneumoniae (bacteria); assay type: functional
Summary of the method: (§2)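 Broth microdilution following NCCLS reference methods (M7-A4 for aerobic bacteria, the yeast broth dilution standard for fungi). MIC is the lowest compound concentration giving optically clear wells, with no visible growth of the test organism.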

Tubulin (Bos taurus) [13] = target: T1, Tubulin (Bos taurus) (UniProt Q6B856+Q862L2+Q862F3); assay: Inhibition of radiolabeled [3H]colchicine binding to tubulin at a concentration of 5 uM of the compound; assay type: protein assay
Summary of the method: (§3)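 [3H]colchicine 5.0 µM incubated with tubulin 1.0 µM plus inhibitor at the stated level, 10 min at 37 °C, then colchicine binding measured. Reported as percent inhibition.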

Tubulin = Tubulin (Bos taurus, UniProt Q6B856+Q862L2+Q862F3); assay: Inhibition of tubulin polymerization reported as IC50; assay type: functional
Summary of the method: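 Tubulin at 10 µM with a range of drug concentrations. Extent of assembly read after 20 min at 30 °C. IC50 taken from the concentration needed to halve assembly.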

Tubulin (Bos taurus) [14] = target: T1, Tubulin (Bos taurus); assay: Inhibition of radiolabeled [3H]colchicine binding to tubulin at a concentration of 2 uM of the compound; assay type: protein assay; summary of the method: as §3
Candida albicans = assay: The minimum inhibitory concentration (MIC) that inhibits all visible growth of the Candida albicans (fungus) at 64 ug/mL; NI is no inhibition; assay type: functional, organism-based; summary of the method: as §2
Enterobacter cloacae = assay: The minimum inhibitory concentration (MIC) that inhibits all visible growth of the Enterobacter cloacae (bacteria) at 64 ug/mL; NI is no inhibition; assay type: functional, organism-based; summary of the method: as §2
Escherichia coli = assay: The minimum inhibitory concentration (MIC) that inhibits all visible growth of the Escherichia coli (bacteria) at 64 ug/mL; NI is no inhibition; assay type: functional, organism-based; summary of the method: as §2
Neisseria gonorrhoeae [15] = assay: The minimum inhibitory concentration (MIC) that inhibits all visible growth of the Neisseria gonorrhoeae (bacteria); value may range from (16 -32); assay type: functional; summary of the method: as §2
Staphylococcus aureus = assay: The minimum inhibitory concentration (MIC) that inhibits all visible growth of the Staphylococcus aureus (bacteria) at 64 ug/mL; NI is no inhibition; assay type: functional, organism-based; summary of the method: as §2
Micrococcus luteus [16] = assay: the minimum inhibitory concentration (MIC) that inhibits all visible growth of the Micrococcus luteus (bacteria) at 64 ug/mL; NI is no inhibition; assay type: functional, organism-based; summary of the method: as §2
[17] = test system: Stenotrophomonas maltophilia; assay: The minimum inhibitory concentration (MIC) that inhibits all visible growth of the Stenotrophomonas maltophilia (bacteria) at 64 ug/mL; NI is no inhibition; assay type: functional, organism-based; summary of the method: as §2
Enterococcus faecalis [18] = assay: the minimum inhibitory concentration (MIC) that inhibits all visible growth of the Enterococcus faecalis (bacteria) at 64 ug/mL; NI is no inhibition; assay type: functional, organism-based; summary of the method: as §2
Cryptococcus neoformans [19] = assay: Minimum inhibitory concentration (MIC) that inhibits all visible growth of the Cryptococcus neoformans (fungus); assay type: functional; summary of the method: as §2
Enterococcus faecalis [20] = assay: The minimum inhibitory concentration (MIC) that inhibits all visible growth of the Enterococcus faecalis (bacteria) at 64 ug/mL; NI is no inhibition; assay type: functional, organism-based; summary of the method: as §2
Streptococcus pneumoniae [21] = assay: The minimum inhibitory concentration (MIC) that inhibits all visible growth of the Streptococcus pneumoniae (bacteria); MIC may range from (32 - 64); assay type: functional; summary of the method: as §2
Micrococcus luteus [22] = assay: the minimum inhibitory concentration (MIC) that inhibits all visible growth of the Micrococcus luteus (bacteria); assay type: functional; summary of the method: as §2
Neisseria gonorrhoeae [23] = assay: The minimum inhibitory concentration (MIC) that inhibits all visible growth of the Neisseria gonorrhoeae (bacteria); assay type: functional; summary of the method: as §2
Micrococcus luteus [24] = assay: The minimum inhibitory concentration (MIC) that inhibits all visible growth of the Micrococcus luteus (bacteria) at 64 ug/mL; NI is no inhibition; assay type: functional, organism-based; summary of the method: as §2
Cryptococcus neoformans [25] = assay: Minimum inhibitory concentration (MIC) that inhibits all visible growth of the Cryptococcus neoformans (fungus) at 64 ug/mL; NI is no inhibition; assay type: functional, organism-based; summary of the method: as §2

| EC50 (P388 [1]) [µg/mL] | GI50 (BXPC-3 [4]) [µg/mL] | GI50 (DU-145 [6]) [µg/mL] | GI50 (MCF7) [µg/mL] | Structure (SMILES) | GI50 [2] [µg/mL] | GI50 (KM-20L2 [3]) [µg/mL] | GI50 (SF-268 [5]) [µg/mL] | further results |
| --- | --- | --- | --- | --- | --- | --- | --- | --- |
| 20.2 (≈ 73.6 µM) | 16.1 (≈ 58.7 µM) | 23.2 (≈ 84.6 µM) | – | COc1ccc(C(O)c2cc(OC)cc(OC)c2)cc1 (stereo unspecified) | 21.7 (≈ 79.1 µM) | 21 (≈ 76.6 µM) | 23.3 (≈ 84.9 µM) | – |
| 17.8 (≈ 72.9 µM) | 21.2 (≈ 86.8 µM) | 15 (≈ 61.4 µM) | 21.7 (≈ 88.8 µM) | COc1ccc(C(=O)c2cc(O)cc(O)c2)cc1 | 16.6 (≈ 68 µM) | 24.5 (≈ 100 µM) | 24.5 (≈ 100 µM) | – |
| – | – | – | – | COc1ccc(/C=C\c2cc(OC)c(OC)c(OC)c2)cc1O [COMBRETASTATIN A4] | – | – | – | GI50 (KM-20L2 [7]): 0.34 µg/mL (≈ 1.07 µM); GI50 (BXPC-3 [8]): 0.39 µg/mL (≈ 1.23 µM); GI50 (DU-145 [9]): 0.0008 µg/mL (≈ 0.00253 µM); GI50 (SF-268 [10]): > 0.01 µg/mL; EC50 (P388 [11]): 0.0003 µg/mL (≈ 0.000948 µM); GI50 (NCI-H460): 0.0006 µg/mL (≈ 0.0019 µM) |
| > 100 | 20.5 (≈ 89 µM) | 15 (≈ 65.2 µM) | 30.6 (≈ 133 µM) | O=C(c1ccc(O)cc1)c1cc(O)cc(O)c1 | 25 (≈ 109 µM) | 24.5 (≈ 106 µM) | 22.3 (≈ 96.9 µM) | MIC (Streptococcus pneumoniae [12]): 64 µg/mL (≈ 278 µM) |
| – | – | – | – | COc1ccc(/C=C\c2cc(OC)cc(OC)c2)cc1 [8Z-3,4',5-TRIMETHOXYSTILBENE] | – | – | – | GI50 (BXPC-3 [8]): 0.0034 µg/mL (≈ 0.0126 µM); inhibition (Tubulin (Bos taurus) [13]): 95%; GI50 (DU-145 [9]): 0.0054 µg/mL (≈ 0.02 µM); GI50 (SF-268 [10]): 0.0044 µg/mL (≈ 0.0163 µM); IC50 (Tubulin): 1800 nM; EC50 (P388 [11]): 0.0262 µg/mL (≈ 0.0969 µM); GI50 (NCI-H460): 0.0028 µg/mL (≈ 0.0104 µM); inhibition (Tubulin (Bos taurus) [14]): 88% |
| 13.4 (≈ 51.9 µM) | 15 (≈ 58.1 µM) | 12.6 (≈ 48.8 µM) | 14.2 (≈ 55 µM) | COc1ccc(C(=O)c2cc(O)cc(OC)c2)cc1 | 10.3 (≈ 39.9 µM) | 16.2 (≈ 62.7 µM) | 13.9 (≈ 53.8 µM) | MIC (Candida albicans): inactive; MIC (Enterobacter cloacae): inactive; MIC (Escherichia coli): inactive; MIC (Neisseria gonorrhoeae [15]): 32 µg/mL (≈ 124 µM); MIC (Staphylococcus aureus): inactive; MIC (Micrococcus luteus [16]): inactive; MIC [17]: inactive; MIC (Enterococcus faecalis [18]): inactive; MIC (Cryptococcus neoformans [19]): 64 µg/mL (≈ 248 µM); MIC (Enterococcus faecalis [20]): inactive; MIC (Streptococcus pneumoniae [21]): 64 µg/mL (≈ 248 µM) |
| 24.4 (≈ 107 µM) | 15.5 (≈ 67.9 µM) | 10.2 (≈ 44.7 µM) | 14.8 (≈ 64.8 µM) | Oc1ccc(/C=C\c2cc(O)cc(O)c2)cc1 [CIS-RESVERATROL] | 13.2 (≈ 57.8 µM) | 22 (≈ 96.4 µM) | 5 (≈ 21.9 µM) | – |
| 4.49 (≈ 19.7 µM) | – | – | – | Oc1ccc(/C=C/c2cc(O)cc(O)c2)cc1 [RESVERATROL] | – | – | – | MIC (Neisseria gonorrhoeae [23]): 16 µg/mL (≈ 70.1 µM) |
| 26.2 (≈ 107 µM) | 21.7 (≈ 88.8 µM) | 16.5 (≈ 67.6 µM) | 26.8 (≈ 110 µM) | COc1cc(O)cc(C(=O)c2ccc(O)cc2)c1 | 12.1 (≈ 49.5 µM) | 31.6 (≈ 129 µM) | 26.4 (≈ 108 µM) | MIC (Candida albicans): inactive; MIC (Enterobacter cloacae): inactive; MIC (Escherichia coli): inactive; MIC (Neisseria gonorrhoeae [23]): 32 µg/mL (≈ 131 µM); MIC (Micrococcus luteus [24]): inactive; MIC (Staphylococcus aureus): inactive; MIC (Streptococcus pneumoniae [12]): 64 µg/mL (≈ 262 µM); MIC [17]: inactive; MIC (Cryptococcus neoformans [25]): inactive; MIC (Enterococcus faecalis [20]): inactive |

| Structure (SMILES) | EC50 (P388 [1]) [µg/mL] | GI50 (BXPC-3 [4]) [µg/mL] | GI50 (DU-145 [6]) [µg/mL] | GI50 (MCF7) [µg/mL] | GI50 [2] [µg/mL] | GI50 (KM-20L2 [3]) [µg/mL] | GI50 (SF-268 [5]) [µg/mL] | further results |
| --- | --- | --- | --- | --- | --- | --- | --- | --- |
| COc1ccc(/C=C/c2cc(OC)cc(OC)c2)cc1 [TRISMETHOXYRESVERATROL] | 2.77 (≈ 10.2 µM) | 0.35 (≈ 1.29 µM) | 1.5 (≈ 5.55 µM) | – | 0.62 (≈ 2.29 µM) | – | 0.56 (≈ 2.07 µM) | – |
| COc1ccc(/C=C/c2cc(O)cc(OC)c2)cc1 | 31.5 (≈ 123 µM) | – | – | – | – | – | – | MIC (Micrococcus luteus [22]): 16 µg/mL (≈ 62.4 µM) |
